We go through 7 compounds from ChEMBL document CHEMBL1157543, “Synthesis and biological evaluation of polysulfated oligosaccharide glycosides as inhibitors of angiogenesis and tumor growth” (J Med Chem, 2010).

One series deals with T1, Heparanase (Homo sapiens, UniProt Q9Y251).
T1 sequence (Q9Y251 whole entry): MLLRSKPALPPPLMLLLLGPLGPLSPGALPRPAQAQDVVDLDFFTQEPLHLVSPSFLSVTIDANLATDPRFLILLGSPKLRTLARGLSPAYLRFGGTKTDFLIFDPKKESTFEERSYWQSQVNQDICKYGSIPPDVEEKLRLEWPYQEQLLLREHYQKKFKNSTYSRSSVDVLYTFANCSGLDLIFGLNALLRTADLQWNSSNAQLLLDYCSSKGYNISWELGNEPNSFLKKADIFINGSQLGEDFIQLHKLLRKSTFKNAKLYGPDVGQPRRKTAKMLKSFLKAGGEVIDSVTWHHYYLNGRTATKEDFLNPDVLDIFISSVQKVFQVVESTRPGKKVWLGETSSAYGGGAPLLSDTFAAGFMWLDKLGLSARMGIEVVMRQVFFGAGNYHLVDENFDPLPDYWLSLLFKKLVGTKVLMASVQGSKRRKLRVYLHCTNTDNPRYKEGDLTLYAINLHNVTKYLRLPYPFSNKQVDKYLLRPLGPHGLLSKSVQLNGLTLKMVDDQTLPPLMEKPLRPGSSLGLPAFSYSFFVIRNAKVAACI
Description: Inhibition of human recombinant heparanase. The method, boiled down: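 Recombinant human heparanase assayed by ultrafiltration with 3H-labelled heparan sulfate as substrate (Km = 1.64 μM). Ki values with standard error were derived from inhibition response curves.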

Series [1] has as its target Fibroblast growth factor 1 (Homo sapiens, UniProt P05230). As to the kind of experiment: Binding affinity to FGF1 by surface plasmon-based solution affinity assay. The method, boiled down: (§1)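 Surface plasmon resonance solution affinity assay on heparin-coated CM4 chips. Buffer: HBS-EP (10 mM HEPES pH 7.4, 150 mM NaCl, 3.0 mM EDTA, 0.005% polysorbate 20). Kd is the mean of at least duplicate measurements ± SD.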
A general note: SPR reads the build-up and loss of mass on a sensor chip optically.

The target of series [2] is Fibroblast growth factor 2 (Homo sapiens, UniProt P09038). Description: Binding affinity to FGF2 by surface plasmon-based solution affinity assay. The gist of the method:
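Surface plasmon resonance solution affinity assay on heparin-coated CM4 chips. FGF-2 binding run in HBS-EP containing 300 mM NaCl. Kd is the mean of at least duplicate measurements ± SD.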

Series [3] concerns the target T2, Vascular endothelial growth factor A, long form (Homo sapiens, UniProt P15692).
T2 sequence (P15692 whole entry): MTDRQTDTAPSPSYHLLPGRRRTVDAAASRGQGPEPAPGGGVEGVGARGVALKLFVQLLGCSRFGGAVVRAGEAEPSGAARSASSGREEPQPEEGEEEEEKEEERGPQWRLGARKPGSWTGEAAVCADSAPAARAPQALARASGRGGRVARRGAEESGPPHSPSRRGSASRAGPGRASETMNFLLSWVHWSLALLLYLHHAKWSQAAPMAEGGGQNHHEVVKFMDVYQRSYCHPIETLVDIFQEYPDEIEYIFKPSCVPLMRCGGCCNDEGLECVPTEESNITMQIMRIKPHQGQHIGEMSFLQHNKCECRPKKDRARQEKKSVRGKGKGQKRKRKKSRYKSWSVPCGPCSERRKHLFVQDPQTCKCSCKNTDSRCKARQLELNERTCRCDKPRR
Description: Binding affinity to VEGF by surface plasmon-based solution affinity assay. The method, boiled down: as §1

Series [4] deals with Plasma. As to the kind of experiment: Anticoagulant activity in human plasma assessed as activated partial thromboplastin time. It is filed as functional. The gist of the method:
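Pooled normal human plasma spiked with compound in PBS at 0.1 mg/mL (methods give a 0–100 μg/mL range); APTT elevation measured. Normal range 26–36 s. Values are means of two determinations.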

For series [5], the system named is Plasma. As to the kind of experiment: Anticoagulant activity in human plasma by heptest. It is filed as functional. The method, boiled down:
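Heptest clot assay. Plasma (centrifuged 1800g, 10 min, used within 30 min) incubated with compound 2 min at 37 °C. Factor Xa added, 2 min at 37 °C, then clotting started with Recalmix; read on a ball coagulometer. Normal range 13–20 s; means of two determinations.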

For the next series, the system named is HUVEC. Description: Cytotoxicity against HUVEC. It is filed as cell-based. Particulars: human.

Chain of Fibroblast growth factor 1 (P05230 whole entry): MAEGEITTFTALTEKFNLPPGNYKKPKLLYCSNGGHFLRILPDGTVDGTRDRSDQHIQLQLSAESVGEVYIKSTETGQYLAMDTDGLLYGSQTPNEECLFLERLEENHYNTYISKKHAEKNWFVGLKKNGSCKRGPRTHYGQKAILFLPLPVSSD
Chain of Fibroblast growth factor 2 (P09038 143-288 limits assumed): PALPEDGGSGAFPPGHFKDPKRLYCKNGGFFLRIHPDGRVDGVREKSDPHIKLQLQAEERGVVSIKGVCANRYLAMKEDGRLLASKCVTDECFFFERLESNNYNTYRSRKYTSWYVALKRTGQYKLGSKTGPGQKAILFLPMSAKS

One may read the Ki as the equilibrium dissociation constant of an inhibitor or competing ligand from its target. One may read the Kd as the free concentration of one partner at which half of the binding sites on the other are occupied at equilibrium, for simple one-to-one binding. Higher therefore signals weaker binding. As usually defined, the LC50 is the concentration that kills 50% of the test population. A higher LC50 goes with a less lethal substance. As for `O=S(=O)([O-])OC[C@H]1O[C@H](OCCCCCCCCn2cc(-c3cccc4ccccc34)nn2)[C@@H](O[C@H]2O[C@H](COS(=O)(=O)[O-])[C@@H](OS(=O)(=O)[O-])[C@H](O[C@H]3O[C@H](COS(=O)(=O)[O-])[C@@H](OS(=O)(=O)[O-])[C@H](O[C@H]4O[C@H](COS(=O)(=O)[O-])[C@@H](OS(=O)(=O)[O-])[C@H](O[C@H]5O[C@H](COS(=O)(=O)[O-])[C@@H](OS(=O)(=O)[O-])[C@H](OS(=O)(=O)[O-])[C@@H]5OS(=O)(=O)[O-])[C@@H]4OS(=O)(=O)[O-])[C@@H]3OS(=O)(=O)[O-])[C@@H]2OS(=O)(=O)[O-])[C@@H](OS(=O)(=O)[O-])[C@@H]1OS(=O)(=O)[O-].[Na+].[Na+].[Na+].[Na+].[Na+].[Na+].[Na+].[Na+].[Na+].[Na+].[Na+].[Na+].[Na+].[Na+].[Na+].[Na+]`, on Heparanase, the Ki was 360 nM. The Kd in series [1] amounted to 0.12 nM; in series [2], 35 nM; in series [3], 0.7 nM. Moreover, the Time in the series with Plasma [4] came out at 89 s. The Activity in the series on Plasma [5] was 20 s. In addition, the LC50 in the series on HUVEC is greater than 100000 nM.
Consider `O=S(=O)([O-])OC[C@H]1O[C@H](OCCCn2cc(-c3ccccc3)nn2)[C@@H](O[C@H]2O[C@H](COS(=O)(=O)[O-])[C@@H](OS(=O)(=O)[O-])[C@H](O[C@H]3O[C@H](COS(=O)(=O)[O-])[C@@H](OS(=O)(=O)[O-])[C@H](O[C@H]4O[C@H](COS(=O)(=O)[O-])[C@@H](OS(=O)(=O)[O-])[C@H](O[C@H]5O[C@H](COS(=O)(=O)[O-])[C@@H](OS(=O)(=O)[O-])[C@H](OS(=O)(=O)[O-])[C@@H]5OS(=O)(=O)[O-])[C@@H]4OS(=O)(=O)[O-])[C@@H]3OS(=O)(=O)[O-])[C@@H]2OS(=O)(=O)[O-])[C@@H](OS(=O)(=O)[O-])[C@@H]1OS(=O)(=O)[O-].[Na+].[Na+].[Na+].[Na+].[Na+].[Na+].[Na+].[Na+].[Na+].[Na+].[Na+].[Na+].[Na+].[Na+].[Na+].[Na+]`, for which the inhibition constant (Ki) on Heparanase was found to be 350 nM. Also, the equilibrium dissociation constant (Kd) in series [1] was 0.1 nM; in series [2] it was 83 nM; in series [3], 1.4 nM. Moreover, in the series on HUVEC, the LC50 is greater than 100000 nM.
For `CN(C)c1cccc2c(S(=O)(=O)NCCCCCCCCO[C@H]3O[C@H](COS(=O)(=O)[O-])[C@@H](OS(=O)(=O)[O-])[C@H](OS(=O)(=O)[O-])[C@@H]3O[C@H]3O[C@H](COS(=O)(=O)[O-])[C@@H](OS(=O)(=O)[O-])[C@H](O[C@H]4O[C@H](COS(=O)(=O)[O-])[C@@H](OS(=O)(=O)[O-])[C@H](O[C@H]5O[C@H](COS(=O)(=O)[O-])[C@@H](OS(=O)(=O)[O-])[C@H](OS(=O)(=O)[O-])[C@@H]5OS(=O)(=O)[O-])[C@@H]4OS(=O)(=O)[O-])[C@@H]3OS(=O)(=O)[O-])cccc12.[Na+].[Na+].[Na+].[Na+].[Na+].[Na+].[Na+].[Na+].[Na+].[Na+].[Na+].[Na+].[Na+]`, the Ki at Heparanase stood at 330 nM. For the same compound, the Kd in series [1] was 0.2 nM; in series [2] it was 130 nM; in series [3] it was 8.9 nM. The compound also registered an LC50 in the series on HUVEC greater than 100000 nM.
The matching figures for `O=S(=O)([O-])OC[C@H]1O[C@H](OCCCCCCCCCCCCn2cc(-c3cccc4ccccc34)nn2)[C@@H](O[C@H]2O[C@H](COS(=O)(=O)[O-])[C@@H](OS(=O)(=O)[O-])[C@H](O[C@H]3O[C@H](COS(=O)(=O)[O-])[C@@H](OS(=O)(=O)[O-])[C@H](O[C@H]4O[C@H](COS(=O)(=O)[O-])[C@@H](OS(=O)(=O)[O-])[C@H](O[C@H]5O[C@H](COS(=O)(=O)[O-])[C@@H](OS(=O)(=O)[O-])[C@H](OS(=O)(=O)[O-])[C@@H]5OS(=O)(=O)[O-])[C@@H]4OS(=O)(=O)[O-])[C@@H]3OS(=O)(=O)[O-])[C@@H]2OS(=O)(=O)[O-])[C@@H](OS(=O)(=O)[O-])[C@@H]1OS(=O)(=O)[O-].[Na+].[Na+].[Na+].[Na+].[Na+].[Na+].[Na+].[Na+].[Na+].[Na+].[Na+].[Na+].[Na+].[Na+].[Na+].[Na+]`: 270 nM, 0.19 nM, 73 nM, 0.79 nM and greater than 100000 nM.
Take `CN(C)c1cccc2c(S(=O)(=O)NCCCO[C@H]3O[C@H](COS(=O)(=O)[O-])[C@@H](OS(=O)(=O)[O-])[C@H](OS(=O)(=O)[O-])[C@@H]3O[C@H]3O[C@H](COS(=O)(=O)[O-])[C@@H](OS(=O)(=O)[O-])[C@H](O[C@H]4O[C@H](COS(=O)(=O)[O-])[C@@H](OS(=O)(=O)[O-])[C@H](O[C@H]5O[C@H](COS(=O)(=O)[O-])[C@@H](OS(=O)(=O)[O-])[C@H](O[C@H]6O[C@H](COS(=O)(=O)[O-])[C@@H](OS(=O)(=O)[O-])[C@H](OS(=O)(=O)[O-])[C@@H]6OS(=O)(=O)[O-])[C@@H]5OS(=O)(=O)[O-])[C@@H]4OS(=O)(=O)[O-])[C@@H]3OS(=O)(=O)[O-])cccc12.[Na+].[Na+].[Na+].[Na+].[Na+].[Na+].[Na+].[Na+].[Na+].[Na+].[Na+].[Na+].[Na+].[Na+].[Na+].[Na+]`: the inhibition constant Ki on Heparanase worked out at 570 nM. Also, the dissociation constant Kd in series [1] worked out at 0.79 nM; in series [2] it was 86 nM; in series [3], 12.2 nM. The same compound returned an LC50 in the series with HUVEC greater than 100000 nM.
The matching figures for `O=S(=O)([O-])OC[C@H]1O[C@H](OCCCCCCCCCCCCn2cc(-c3ccccc3)nn2)[C@@H](O[C@H]2O[C@H](COS(=O)(=O)[O-])[C@@H](OS(=O)(=O)[O-])[C@H](O[C@H]3O[C@H](COS(=O)(=O)[O-])[C@@H](OS(=O)(=O)[O-])[C@H](O[C@H]4O[C@H](COS(=O)(=O)[O-])[C@@H](OS(=O)(=O)[O-])[C@H](O[C@H]5O[C@H](COS(=O)(=O)[O-])[C@@H](OS(=O)(=O)[O-])[C@H](OS(=O)(=O)[O-])[C@@H]5OS(=O)(=O)[O-])[C@@H]4OS(=O)(=O)[O-])[C@@H]3OS(=O)(=O)[O-])[C@@H]2OS(=O)(=O)[O-])[C@@H](OS(=O)(=O)[O-])[C@@H]1OS(=O)(=O)[O-].[Na+].[Na+].[Na+].[Na+].[Na+].[Na+].[Na+].[Na+].[Na+].[Na+].[Na+].[Na+].[Na+].[Na+].[Na+].[Na+]`: 270 nM, 2.3 nM, 253 nM, 5.1 nM and greater than 100000 nM.
Take `O=S(=O)([O-])OC[C@H]1O[C@H](OCCCn2cc(-c3ccccc3)nn2)[C@@H](O[C@H]2O[C@H](COS(=O)(=O)[O-])[C@@H](OS(=O)(=O)[O-])[C@H](O[C@H]3O[C@H](COS(=O)(=O)[O-])[C@@H](OS(=O)(=O)[O-])[C@H](O[C@H]4O[C@H](COS(=O)(=O)[O-])[C@@H](OS(=O)(=O)[O-])[C@H](OS(=O)(=O)[O-])[C@@H]4OS(=O)(=O)[O-])[C@@H]3OS(=O)(=O)[O-])[C@@H]2OS(=O)(=O)[O-])[C@@H](OS(=O)(=O)[O-])[C@@H]1OS(=O)(=O)[O-].[Na+].[Na+].[Na+].[Na+].[Na+].[Na+].[Na+].[Na+].[Na+].[Na+].[Na+].[Na+].[Na+]`: on Heparanase, the inhibition constant Ki is 610 nM. Moreover, the figures for the equilibrium dissociation constant (Kd) in series [1], in series [2] and in series [3] were 0.36 nM, 550 nM and 25 nM, respectively. In addition, in the series with HUVEC, the 50% lethal concentration (LC50) was greater than 100000 nM.
